Assay results: ChEMBL document CHEMBL1154130, “Synthesis and biological activities of thio-avarol derivatives” (J Nat Prod, 2008)
pIC50: −log10 of the molar value. Converted amounts (≈) assume the structure as drawn. The source made the active and inactive calls. The calls are words filed in the database; no cut-off is given here.

Tests used:
[1] = system: Radical scavenging activity; assay: Antioxidant activity assessed as DPPH radical scavenging activity; type: functional; details: for pIC50: read-out: IC50
Procedure, shortened: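 Compounds were tested in MeOH at 5, 10, 20, 50 and 100 µM with DPPH at 0.1 mM final. Absorbance at 517 nm was read after 30 min. Percent radical inhibition was plotted to give the IC50, the concentration scavenging 50% of DPPH. Trolox was the positive control.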

[2] = target: Acetylcholinesterase (Homo sapiens) (UniProt P22303)
[3] = system: Artemia salina; assay: Toxicity against Artemia salina after 24 hrs; type: organism-based; details: in vivo
Procedure, shortened: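 Freshly hatched Artemia salina larvae (10 per test) in 5 mL artificial seawater; compounds dissolved in DMSO, tested at final 100, 10 and 1 ppm, in triplicate. Surviving shrimps counted after 24 h; LD50 with 95% confidence intervals by Finney probit analysis, reported in ppm.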

[4] = system: Escherichia coli; assay: Antimicrobial activity against Escherichia coli DSM 498 after 48 hrs by serial dilution method; type: functional, organism-based
Procedure, shortened: (§1)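 Bacteria grown as liquid cultures in nutrient broth at 37 °C. […] Growth was scored after 48 h of incubation.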

[5] = system: Micrococcus luteus; assay: Antimicrobial activity against Micrococcus luteus DMS 348 after 48 hrs by serial dilution method; type: functional; procedure, shortened: as §1
[6] = system: Bacillus spizizenii; assay: Antimicrobial activity against Bacillus subtilis subsp. spizizenii DMS 347 after 48 hrs by serial dilution method; type: functional; procedure, shortened: as §1
[7] = system: Saccharomyces cerevisiae; assay: Antimicrobial activity against Saccharomyces cerevisiae DMS 70449 after 48 hrs by serial dilution method; type: functional

Chain of Acetylcholinesterase (Homo sapiens) (P22303 whole entry): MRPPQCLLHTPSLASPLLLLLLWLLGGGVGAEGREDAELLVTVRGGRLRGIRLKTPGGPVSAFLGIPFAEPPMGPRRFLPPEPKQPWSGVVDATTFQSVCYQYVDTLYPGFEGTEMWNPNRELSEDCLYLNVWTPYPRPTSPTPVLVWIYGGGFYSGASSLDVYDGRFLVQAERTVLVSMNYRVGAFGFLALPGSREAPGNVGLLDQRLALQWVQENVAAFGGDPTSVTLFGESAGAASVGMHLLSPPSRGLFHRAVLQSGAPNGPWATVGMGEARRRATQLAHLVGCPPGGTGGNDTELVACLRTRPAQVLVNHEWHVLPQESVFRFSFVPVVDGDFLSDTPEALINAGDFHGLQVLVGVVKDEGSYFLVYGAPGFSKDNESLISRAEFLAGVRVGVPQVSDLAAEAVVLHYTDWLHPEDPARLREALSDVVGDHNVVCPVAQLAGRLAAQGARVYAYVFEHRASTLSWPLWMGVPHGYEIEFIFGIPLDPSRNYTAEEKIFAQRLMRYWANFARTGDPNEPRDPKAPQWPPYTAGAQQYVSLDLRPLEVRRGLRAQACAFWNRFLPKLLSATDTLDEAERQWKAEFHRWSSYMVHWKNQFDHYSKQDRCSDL

| Compound | pIC50 [1] | MIC [2] [µg] | LC50 [3] | Activity [4] | MIC [5] | MIC ([6]; DMS 347, 48 h) [µg/mL] | MIC [7] | MIC [6] | MIC ([5]; DMS 348, 48 h) [µg/mL] | IC50 [1] | MIC ([7]; DMS 70449, 48 h) [µg/mL] |
| --- | --- | --- | --- | --- | --- | --- | --- | --- | --- | --- | --- |
| CC1=CCC[C@H]2[C@](C)(Cc3cc(O)cc(SC(C)C(=O)O)c3O)[C@@H](C)CC[C@]12C (stereo partly specified) | 4.46 | 1 | 27.25 ppm | inactive | inactive | 10 (≈ 23.9 µM) | inactive | – | – | – | – |
| CC1=CCC[C@H]2[C@](C)(CC3=CC(O)C(S[C@H]4CC[C@@]5(C)C(=CC[C@H]6[C@@H]7CC[C@H]([C@H](C)CCCC(C)C)[C@@]7(C)CC[C@@H]65)C4)=CC3O)[C@@H](C)CC[C@]12C (stereo partly specified) | 4.15 | – | Not Active | – | – | – | – | – | – | – | – |
| GENTAMICIN | – | – | – | – | 10 µg/mL | – | – | 1 µg/mL | – | – | – |
| CC1=CCC[C@H]2[C@](C)(CC3=CC(=O)C=CC3=O)[C@@H](C)CC[C@]12C [AVARONE] | 4.49 | 1 | 0.14 ppm | inactive | – | 10 (≈ 32 µM) | inactive | – | 1 (≈ 3.2 µM) | – | – |
| CC1=CCC[C@H]2[C@](C)(CC3=CC(O)C(S[C@H]4CC[C@@]5(C)C(=CC[C@H]6[C@@H]7CC[C@H]([C@H](C)CCCC(C)C)[C@@]7(C)CC[C@@H]65)C4)=C(S[C@H]4CC[C@@]5(C)C(=CC[C@H]6[C@@H]7CC[C@H]([C@H](C)CCCC(C)C)[C@@]7(C)CC[C@@H]65)C4)C3O)[C@@H](C)CC[C@]12C (stereo partly specified) | 4.38 | > 10 | Not Active | inactive | inactive | – | inactive | inactive | – | – | – |
| CC1=CCC[C@H]2[C@](C)(Cc3cc(O)c(Sc4nc5ccccc5s4)cc3O)[C@@H](C)CC[C@]12C | 4.51 | > 10 | Not Active | inactive | inactive | – | inactive | inactive | – | – | – |
| CC1=CCC[C@H]2[C@](C)(CC3=CC(=O)C(S[C@H]4CC[C@@]5(C)C(=CC[C@H]6[C@@H]7CC[C@H]([C@H](C)CCCC(C)C)[C@@]7(C)CC[C@@H]65)C4)=CC3=O)[C@@H](C)CC[C@]12C | – | > 10 | Not Active | inactive | inactive | – | inactive | inactive | – | Not Active | – |
| CC1=CCC[C@H]2[C@](C)(Cc3cc(O)c(SC(C)C(=O)O)cc3O)[C@@H](C)CC[C@]12C (stereo partly specified) | 4.45 | 1 | > 50 ppm | inactive | inactive | 10 (≈ 23.9 µM) | inactive | – | – | – | – |
| NYSTATIN | – | – | – | – | – | – | 100 µg/mL | – | – | – | – |
| Cc1c(C)c2c(c(C)c1O)CCC(C)(C(=O)O)O2 (stereo unspecified) [TROLOX] | 4.59 | – | – | – | – | – | – | – | – | – | – |
| CC1=CCC[C@H]2[C@](C)(Cc3cc(O)cc(Sc4nc5ccccc5s4)c3O)[C@@H](C)CC[C@]12C | 4.53 | 10 | Not Active | inactive | – | – | – | inactive | 0.01 (≈ 0.0208 µM) | – | 100 (≈ 208 µM) |
| CC1=CCC[C@H]2[C@](C)(Cc3cc(O)cc(Sc4cccc(C(=O)O)c4)c3O)[C@@H](C)CC[C@]12C | 4.50 | 1 | 14.73 ppm | inactive | – | 10 (≈ 21.4 µM) | inactive | – | 10 (≈ 21.4 µM) | – | – |
| CC1=CCC[C@H]2[C@](C)(Cc3cc(O)ccc3O)[C@@H](C)CC[C@]12C [AVAROL] | 4.74 | 10 | 0.18 ppm | inactive | – | 25 (≈ 79.5 µM) | inactive | – | 10 (≈ 31.8 µM) | – | – |
| CC1=CCC[C@H]2[C@](C)(Cc3cc(O)cc(Sc4ccccc4CO)c3O)[C@@H](C)CC[C@]12C | 4.60 | 10 | > 50 ppm | inactive | inactive | – | inactive | inactive | – | – | – |
